24 molecules from publication PMC11101930 (International Journal for Parasitology: Drugs and Drug …, 2024) can be followed below.

Data set [1] concerns newly transformed schistosomula (NTS). The experiment in a line: In vitro screening of newly transformed schistosomula. It counts as cell-based, Schistosoma mansoni. The following applies: 72 h, read-out: NTS EC50. The essentials: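 Cercariae shed from Biomphalaria glabrata under light for 4 h were mechanically transformed and kept in M199 with 5% FCS, antibiotic mastermix and pen./strep. at 37 °C, 5% CO2. 40–50 larvae per well were exposed to 10, 7.5, 5, 3.75, 2.5, 1 or 0.25 μM test compound, with DMSO (<1%) as control. Viability was scored visually at 24 and 72 h (0–3, 0.5 steps), and the assay was repeated once. Scores were normalized to vehicle, and EC50 came from a four- or two-parameter sigmoid least-squares fit.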

Data set [2] has as its system adult S. mansoni. Description: In vitro screening of adult S. mansoni worms, visual viability scoring. The class given is cell-based. The following applies: Schistosoma mansoni, 72 h, read-out: Adult S. mansoni EC50. The essentials: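 Adult worms were recovered from mouse mesenteric veins at day 49 post-infection and held in RPMI 1640 with 5% FCS and antibiotics at 37 °C, 5% CO2. Two worm pairs per well were exposed to 40, 30, 20, 10, 7.5, 5, 2.5 or 1 μM test compound, with DMSO (<1%) as control. Viability was scored visually at 24 and 72 h (0–3, 0.5 steps). Duplicates, repeated once. Scores were normalized to vehicle, and EC50 came from a four-parameter sigmoid fit (two-parameter if not applicable).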

Data set [3] is described as follows: Metabolic stability assay in murine liver microsomes. It counts as in vitro ADME. The following applies: for Microsomal stability t1/2: murine liver microsomes, 1 μM, 37 °C. The essentials: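 Test compound (1 μM) was incubated at 37 °C with mouse liver microsomes (0.5 mg/ml protein) in potassium phosphate buffer, pH 7.4, with 1.0 mM EDTA. Reactions were started with NADPH and quenched with ice-cold acetonitrile every 15 min up to 1 h. Depletion was followed by LC-MS/MS (ESI+, C18) against internal standards. A first-order exponential decay fit gave t1/2, and CLint was derived assuming hepatic blood flow of 90 ml/min/kg.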
(Microsomes from liver hold many membrane-bound enzymes, among them those of drug oxidation.)

For data set [4], the system named is S. mansoni. The experiment in a line: In vivo efficacy study in S. mansoni-infected mice. Also on record: species or system Schistosoma mansoni. Conditions: single oral gavage, 200 mg/kg (1) or 100 mg/kg (19); for Mean number of worms (SD): 21 days post-dosing. The essentials:
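Female NMRI mice (three weeks old, acclimatized one week) were each infected with 100 cercariae subcutaneously in the nuchal fold. At day 49 they received one oral gavage of test compound in Tween 80/ethanol (70:30, 10% of volume) plus tap water (sonicated, 35 °C); there were four mice per group and four untreated controls. Mice were killed 21 days post-dosing, and worms from mesenteric veins and liver were sexed, counted, and classed as dead or alive. Worm burden reduction was based on living worms versus controls, with a Kruskal-Wallis test.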

For data set [5], the system named is P. falciparum D6 strain. Description: Antimalarial activity against P. falciparum D6 strain. Conditions: among the 11 compounds most active against adult S. mansoni. The class given is cell-based, Plasmodium falciparum.

What is called EC50 is the concentration giving half of the maximal effect. Usually half-life stands for the time in which the quantity being followed falls by half. Read a high half-life as slow loss.

Structures can show the parent of a compound that is named as a salt. Where two headings read alike, the source gives them in different places.

As to `Cl.N#Cc1cc(C=NNC(=N)NN=Cc2ccc(F)c(C#N)c2)ccc1F` [Compound 1, 2,2’-Bis[(3-cyano-4-fluorophenyl)methylene]carbonimidic Dihydrazide Hydrochloride], the EC50 in data set [1] (Schistosoma mansoni) came out at 1250 nM. Further, in data set [2], the EC50 was determined as 5.46 µM. The “Microsomal stability t1/2” value in data set [3] came out at 186 min. In data set [4], the Tolerability in mice entry is “well tolerated” and the “Mean number of worms (SD)” value was 24.3 (4.3). For the same molecule, the “Antimalarial activity in vitro and in vivo (ranking)” value in data set [5] was “most potent antimalarial activity in vitro and in vivo”.
As to `N=C(NN=Cc1ccc(C(F)(F)F)cc1)NN=Cc1ccc(C(F)(F)F)cc1` [Compound 12, 2,2’-Bis[(4-trifluoromethylphenyl)methylene]carbonimidic Dihydrazide Hydrochloride], the EC50 in data set [1] (Schistosoma mansoni) came out at 6230 nM.
Take `N=C(NN=Cc1ccc(OC(F)(F)F)cc1)NN=Cc1ccc(OC(F)(F)F)cc1` [Compound 16, 2,2’-Bis[(4-trifluoromethoxyphenyl)methylene]carbonimidic Dihydrazide Hydrochloride]: the EC50 in data set [1] (Schistosoma mansoni) amounted to 3310 nM; in data set [2], 8.06 µM.
In the same order, the values of `N=C(NN=CCc1ccc(OC(F)(F)F)cc1)NN=CCc1ccc(OC(F)(F)F)cc1` [Compound 17, 2,2’-Bis[(4-trifluoromethoxyphenyl)ethylidene]carbonimidic Dihydrazide Hydrochloride] are 2010 nM and 4.91 µM.
Taken in the same sequence, the figures for `N=C(NN=Cc1ccc(OC(F)F)cc1)NN=Cc1ccc(OC(F)F)cc1` [Compound 18, 2,2’-Bis[(4-difluoromethoxyphenyl)methylene]carbonimidic Dihydrazide Hydrochloride] were 4630 nM and 5.12 µM.
In the case of `Cl.N=C(NN=CCc1ccc(OC(F)F)cc1)NN=CCc1ccc(OC(F)F)cc1` [Compound 19, 2,2’-Bis[(4-difluoromethoxyphenyl)ethylidene]carbonimidic Dihydrazide Hydrochloride], in data set [1] (Schistosoma mansoni), the EC50 was 2790 nM. Also, in data set [2], the EC50 stood at 2.78 µM. In data set [4], the Tolerability in mice entry is “well tolerated” and the “Mean number of worms (SD)” value was 28.3 (10.6).
With `Cl.N#Cc1cccc(C=NNC(=N)NN=Cc2cccc(C#N)c2)c1` [Compound 21, 2,2’-Bis[(3-cyanophenyl)methylene]carbonimidic Dihydrazide Hydrochloride], the EC50 in data set [1] (Schistosoma mansoni) was found to be 1660 nM; in data set [2], 4.04 µM. Moreover, in data set [3], the “Microsomal stability t1/2” value amounted to 58 min.
On to `N#Cc1cccc(CC=NNC(=N)NN=CCc2cccc(C#N)c2)c1` [Compound 23, 2,2’-Bis[(3-cyanophenyl)ethylidene]carbonimidic Dihydrazide Hydrochloride], for which the results for the EC50 in data set [1] (Schistosoma mansoni) and in data set [2] were 1120 nM and 2.69 µM, respectively.
As to `N=C(NN=Cc1ccc(-c2ccccc2)cc1)NN=Cc1ccc(-c2ccccc2)cc1` [Compound 26, 2,2’-Bis[(4-diphenyl)methylene]carbonimidic Dihydrazide Hydrochloride], in data set [1] (four- (a) or two-parameter (b) sigmoid fit), the EC50 worked out at 4430 nM.
For `N=C(NN=Cc1ccc([N+](=O)[O-])cc1)NN=Cc1ccc([N+](=O)[O-])cc1` [Compound 27, 2,2’-Bis[(4-nitrophenyl)methylene]carbonimidic Dihydrazide Hydrochloride], the EC50 in data set [1] (Schistosoma mansoni) was found to be 5710 nM.
In the case of `N=C(NN=Cc1ccc(N2CCOCC2)cc1)NN=Cc1ccc(N2CCOCC2)cc1` [Compound 33, 2,2’-Bis[(4-morpholinophenyl)methylene]carbonimidic Dihydrazide Hydrochloride], the EC50 in data set [1] (Schistosoma mansoni) was 2440 nM; in data set [2] it was 6.45 µM.
`COc1cc(OC)c(CC=NNC(=N)NN=CCc2cc(Cl)c(OC)cc2OC)cc1Cl` [Compound 37, 2,2’-Bis[(2,4-dimethoxy-5-chlorophenyl)ethylidene]carbonimidic Dihydrazide Hydrochloride]: the EC50 in data set [1] (Schistosoma mansoni) amounted to 2700 nM.
As for `N=C(N/N=C/c1cccc([N+](=O)[O-])c1)N/N=C/c1cccc([N+](=O)[O-])c1` [Compound 49, N',2-bis((E)-3-nitrobenzylidene)hydrazine-1-carboximidhydrazide Hydrochloride], the EC50 in data set [1] (Schistosoma mansoni) amounted to 3300 nM; in data set [2], 9.47 µM.
In the same order, the values of `N=C(N/N=C/c1cccc(-c2ccccc2)c1)N/N=C/c1cccc(-c2ccccc2)c1` [Compound 52, (E)-N'-((E)-[1,1'-biphenyl]-3-ylmethylene)-2-([1,1'-biphenyl]-3-ylmethylene)hydrazine-1-carboximidhydrazide Hydrochloride] are 3090 nM and 7.57 µM.
In the case of `N=C(N/N=C/c1ccc(-c2ccc(F)cc2)cc1)N/N=C/c1ccc(-c2ccc(F)cc2)cc1` [Compound 53, (E)-2-((4'-fluoro-[1,1'-biphenyl]-4-yl)methylene)-N'-((E)-(4'-fluoro-[1,1'-biphenyl]-4-yl)methylene)hydrazine-1-carboximidhydrazide Hydrochloride], in data set [1] (Schistosoma mansoni), the EC50 came out at 3370 nM.
Take `N=C(N/N=C/c1ccc(Oc2ccccc2)cc1)N/N=C/c1ccc(Oc2ccccc2)cc1` [Compound 57, N',2-bis((E)-4-phenoxybenzylidene)hydrazine-1-carboximidhydrazide Hydrochloride]: the concentration for a half-maximal effect (EC50) in data set [1] (Schistosoma mansoni) amounted to 3840 nM; in data set [2], 7.07 µM.
Regarding `N=C(N/N=C/c1ccc(Oc2ccc(F)cc2)cc1)N/N=C/c1ccc(Oc2ccc(F)cc2)cc1` [Compound 58, N',2-bis((E)-4-(4-fluorophenoxy)benzylidene)hydrazine-1-carboximidhydrazide Hydrochloride], the EC50 in data set [1] (Schistosoma mansoni) turned out to be 4510 nM; in data set [2] it was 8.59 µM.
Taken in the same sequence, the figures for `N=C(N/N=C/c1ccc(Oc2ccc(Cl)cc2)cc1)N/N=C/c1ccc(Oc2ccc(Cl)cc2)cc1` [Compound 59, N',2-bis((E)-4-(4-chlorophenoxy)benzylidene)hydrazine-1-carboximidhydrazide Hydrochloride] were 2700 nM and 5.52 µM.
Taken in the same sequence, the figures for `N=C(N/N=C/c1ccc2ccccc2n1)N/N=C/c1ccc2ccccc2n1` [Compound 62, (E)-N'-((E)-quinolin-2-ylmethylene)-2-(quinolin-2-ylmethylene)hydrazine-1-carboximidhydrazide Hydrochloride] were 2500 nM and 7.49 µM.
Regarding `N=C(N/N=C/c1cnc2ccccc2c1)N/N=C/c1cnc2ccccc2c1` [Compound 63, (E)-N'-((E)-quinolin-3-ylmethylene)-2-(quinolin-3-ylmethylene)hydrazine-1-carboximidhydrazide Hydrochloride], in data set [1] (Schistosoma mansoni), the EC50 worked out at 650 nM.
Take `N=C(N/N=C/c1ccnc2ccccc12)N/N=C/c1ccnc2ccccc12` [Compound 64, (E)-N'-((E)-quinolin-4-ylmethylene)-2-(quinolin-4-ylmethylene)hydrazine-1-carboximidhydrazide Hydrochloride]: the EC50 in data set [1] (Schistosoma mansoni) was 1570 nM.
Still for that read-out and setting: the result for `N#Cc1cc(/C=N/NC(=N)N/N=C/c2ccc(Cl)c(C#N)c2)ccc1Cl` [Compound 71, N',2-bis((E)-4-chloro-3-cyanobenzylidene)hydrazine-1-carboximidhydrazide Hydrochloride] reads 1240 nM.
Take `Cl.N#Cc1cc(/C=N/NC(=N)N/N=C/c2ccc(OC(F)(F)F)cc2)ccc1F` [Compound 77, N'-((E)-3-cyano-4-fluorobenzylidene)-2-((E)-4-(trifluoromethoxy)benzylidene)hydrazine-1-carboximidhydrazide Hydrochloride]: the figures for the EC50 in data set [1] (Schistosoma mansoni) and in data set [2] were 4020 nM and 6.76 µM, respectively. The half-life at 1 μM in data set [3] (mouse, liver microsomes, pH 7.4) stood at 280 min.
As for `C#CCOc1ccc(/C=N/NC(=N)N/N=C/c2ccc(C(=O)c3ccccc3)cc2)cc1` [Compound 86, N'-((E)-4-benzoylbenzylidene)-2-((E)-4-(prop-2-yn-1-yloxy)benzylidene)hydrazine-1-carboximidhydrazide Hydrochloride], the half-maximal effective concentration (EC50) in data set [1] (Schistosoma mansoni) is 4440 nM.
